Consider three molecules from ChEMBL document CHEMBL1141712, “Kinase array design, back to front: biaryl amides” (Bioorg Med Chem Lett, 2008).

The structures appear in SMILES notation. A value given as a limit tells only on which side of the number the result lay.

Series [1] concerns the target T1, Serine/threonine-protein kinase Sgk1 (Homo sapiens, UniProt O00141).
T1 sequence (O00141 whole entry): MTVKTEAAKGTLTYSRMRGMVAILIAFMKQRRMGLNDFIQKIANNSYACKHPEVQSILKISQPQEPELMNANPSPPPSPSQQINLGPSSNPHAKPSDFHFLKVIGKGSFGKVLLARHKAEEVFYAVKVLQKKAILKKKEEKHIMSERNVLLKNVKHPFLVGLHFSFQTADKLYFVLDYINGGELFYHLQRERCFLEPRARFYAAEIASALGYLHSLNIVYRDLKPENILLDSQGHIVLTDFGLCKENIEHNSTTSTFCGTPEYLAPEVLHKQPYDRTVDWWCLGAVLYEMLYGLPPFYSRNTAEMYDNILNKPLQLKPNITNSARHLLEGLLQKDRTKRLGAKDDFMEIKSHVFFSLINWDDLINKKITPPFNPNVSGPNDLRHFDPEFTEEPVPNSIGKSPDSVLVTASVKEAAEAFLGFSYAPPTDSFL
Briefly: Inhibition of SGK1.

Series [2] has as its target Vascular endothelial growth factor receptor 2 (Homo sapiens, UniProt P35968). The experiment in a line: Inhibition of VEGFR2.
A further series deals with PBMC. The experiment in a line: Inhibition of LPS-stimulated TNFalpha release in human PBMCs. It counts as functional, cell-based.
In series [3] the target is Dual specificity mitogen-activated protein kinase kinase 1 (Homo sapiens, UniProt Q02750). Briefly: Inhibition of MEK1 by cRaf/mek/Erk cascade assay.
For series [4], the target named is Serine/threonine-protein kinase PLK1 (Homo sapiens, UniProt P53350). The experiment in a line: Inhibition of PLK1.
Series [5] concerns the target Cyclin-dependent kinase 2 (Homo sapiens, UniProt P24941). Briefly: Inhibition of CDK2.
Series [6] concerns the target T2, Mitogen-activated protein kinase 14 (Homo sapiens, UniProt Q16539). The experiment in a line: Displacement of fluorescent ATP competitive ligand from p38alpha.
The target of series [7] is Receptor tyrosine-protein kinase erbB-4 (Homo sapiens, UniProt Q15303). Briefly: Inhibition of ErbB4.
Series [8] addresses Epidermal growth factor receptor (Homo sapiens, UniProt P00533).
Series [9] has as its target Macrophage colony-stimulating factor 1 receptor (Homo sapiens, UniProt P07333). Briefly: Inhibition of cFMS.
A further series has as its system Blood. Briefly: Inhibition of LPS-stimulated TNFalpha release in human whole blood. It counts as functional, tissue-based.
Series [10] in a line: Terminal half life in Lewis rat at 1 mg/kg, iv. It counts as ADME, organism-based. More on the design: dose 1 mg/kg, route intravenous. Particulars: in vivo, read-out: beta t1/2 (converted). Summed up: (§1)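 Male Lewis rats were dosed at 1 mg/kg intravenously and orally, with compound given as a solution in 10% DMSO/70% PEG200/20% water. Blood was collected over 12 h, and parameters were derived from a composite blood sampling profile.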

A short description of series [11]: Volume of distribution at steady state in Lewis rat at 1 mg/kg, iv. It counts as ADME, organism-based. More on the design: dose 1 mg/kg, route intravenous. Particulars: in vivo, read-out: Vdss. Summed up: as §1
A short description of series [12]: Oral bioavailability in Lewis rat at 1 mg/kg. Particulars: in vivo. The series is classed as ADME, organism-based. Summed up: as §1
Series [13] can be described thus: Plasma clearance in Lewis rat at 1 mg/kg, iv. The series is classed as ADME, organism-based. More on the design: dose 1 mg/kg, route intravenous. The gist of the method:
as §1

A short description of series [14]: AUC ( 0 to 12 hrs) in Lewis rat at 1 mg/kg, po. It counts as ADME, organism-based. More on the design: time < 12 hr, dose 1 mg/kg, route oral. Particulars: plasma.
The target in series [15] is T2, Mitogen-activated protein kinase 14. Briefly: Inhibition of p38alpha. Summed up:
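p38α Ki determined by measuring displacement of a fluorescent ATP-competitive inhibitor from the enzyme. Impure products and those giving inconsistent assay results were excluded.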

T2 sequence (Q16539 whole entry): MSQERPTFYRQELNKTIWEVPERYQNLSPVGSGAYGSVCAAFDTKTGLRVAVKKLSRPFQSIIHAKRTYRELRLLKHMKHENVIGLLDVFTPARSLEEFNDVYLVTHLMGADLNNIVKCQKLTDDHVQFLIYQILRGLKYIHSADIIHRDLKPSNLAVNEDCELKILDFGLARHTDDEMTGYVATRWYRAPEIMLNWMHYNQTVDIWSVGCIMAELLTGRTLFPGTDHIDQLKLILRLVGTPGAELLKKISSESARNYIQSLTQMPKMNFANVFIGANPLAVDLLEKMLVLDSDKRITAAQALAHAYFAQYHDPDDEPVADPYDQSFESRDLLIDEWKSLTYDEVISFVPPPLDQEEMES
Chain of Serine/threonine-protein kinase PLK1 (P53350 whole entry): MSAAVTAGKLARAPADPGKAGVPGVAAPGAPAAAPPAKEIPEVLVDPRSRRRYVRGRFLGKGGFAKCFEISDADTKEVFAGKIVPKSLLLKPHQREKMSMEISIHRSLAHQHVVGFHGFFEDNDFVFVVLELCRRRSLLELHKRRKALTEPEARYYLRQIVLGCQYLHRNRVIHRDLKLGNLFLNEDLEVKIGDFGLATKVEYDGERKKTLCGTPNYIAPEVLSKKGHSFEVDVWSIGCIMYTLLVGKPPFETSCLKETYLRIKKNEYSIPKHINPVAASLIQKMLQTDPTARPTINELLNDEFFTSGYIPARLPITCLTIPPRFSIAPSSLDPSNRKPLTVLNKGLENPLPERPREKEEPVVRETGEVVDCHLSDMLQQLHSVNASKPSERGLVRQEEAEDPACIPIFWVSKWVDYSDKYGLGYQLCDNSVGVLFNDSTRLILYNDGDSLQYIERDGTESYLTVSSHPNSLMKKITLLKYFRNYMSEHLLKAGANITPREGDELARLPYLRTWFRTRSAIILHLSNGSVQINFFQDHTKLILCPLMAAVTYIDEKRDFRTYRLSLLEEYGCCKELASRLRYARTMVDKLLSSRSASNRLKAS
Chain of Vascular endothelial growth factor receptor 2 (P35968 whole entry): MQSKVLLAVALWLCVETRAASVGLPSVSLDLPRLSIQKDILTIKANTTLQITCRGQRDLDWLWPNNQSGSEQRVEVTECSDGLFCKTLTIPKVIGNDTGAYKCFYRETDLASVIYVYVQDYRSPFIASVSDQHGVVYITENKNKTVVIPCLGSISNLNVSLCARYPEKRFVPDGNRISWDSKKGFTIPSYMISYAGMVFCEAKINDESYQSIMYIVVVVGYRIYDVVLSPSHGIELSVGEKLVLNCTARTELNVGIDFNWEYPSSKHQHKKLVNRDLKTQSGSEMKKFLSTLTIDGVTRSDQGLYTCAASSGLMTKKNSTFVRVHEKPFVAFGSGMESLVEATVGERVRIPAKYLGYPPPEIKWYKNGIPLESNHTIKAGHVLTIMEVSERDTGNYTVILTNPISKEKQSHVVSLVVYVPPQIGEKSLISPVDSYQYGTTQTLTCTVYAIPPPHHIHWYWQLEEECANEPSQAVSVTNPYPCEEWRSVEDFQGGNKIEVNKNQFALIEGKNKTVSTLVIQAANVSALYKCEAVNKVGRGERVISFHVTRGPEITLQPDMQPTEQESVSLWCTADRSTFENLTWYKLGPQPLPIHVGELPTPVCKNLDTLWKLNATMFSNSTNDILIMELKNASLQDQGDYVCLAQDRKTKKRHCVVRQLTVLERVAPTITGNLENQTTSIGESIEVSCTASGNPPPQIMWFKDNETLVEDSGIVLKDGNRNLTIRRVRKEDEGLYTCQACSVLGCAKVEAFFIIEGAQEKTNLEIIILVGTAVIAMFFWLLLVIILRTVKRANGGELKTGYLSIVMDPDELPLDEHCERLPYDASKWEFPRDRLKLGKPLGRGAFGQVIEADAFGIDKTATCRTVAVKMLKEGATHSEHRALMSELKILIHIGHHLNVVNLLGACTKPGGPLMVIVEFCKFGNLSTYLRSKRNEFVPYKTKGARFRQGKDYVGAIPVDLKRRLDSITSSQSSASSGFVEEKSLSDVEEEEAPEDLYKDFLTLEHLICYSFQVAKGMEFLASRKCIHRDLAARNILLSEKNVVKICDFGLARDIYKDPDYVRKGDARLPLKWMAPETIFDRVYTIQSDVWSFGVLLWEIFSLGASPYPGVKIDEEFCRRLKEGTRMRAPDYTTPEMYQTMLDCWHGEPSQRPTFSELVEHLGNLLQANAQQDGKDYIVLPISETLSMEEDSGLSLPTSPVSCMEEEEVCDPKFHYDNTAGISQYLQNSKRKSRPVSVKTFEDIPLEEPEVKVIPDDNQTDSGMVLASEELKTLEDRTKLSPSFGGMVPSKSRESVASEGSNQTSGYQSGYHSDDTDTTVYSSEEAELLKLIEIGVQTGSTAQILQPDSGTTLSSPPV
Chain of Macrophage colony-stimulating factor 1 receptor (P07333 whole entry): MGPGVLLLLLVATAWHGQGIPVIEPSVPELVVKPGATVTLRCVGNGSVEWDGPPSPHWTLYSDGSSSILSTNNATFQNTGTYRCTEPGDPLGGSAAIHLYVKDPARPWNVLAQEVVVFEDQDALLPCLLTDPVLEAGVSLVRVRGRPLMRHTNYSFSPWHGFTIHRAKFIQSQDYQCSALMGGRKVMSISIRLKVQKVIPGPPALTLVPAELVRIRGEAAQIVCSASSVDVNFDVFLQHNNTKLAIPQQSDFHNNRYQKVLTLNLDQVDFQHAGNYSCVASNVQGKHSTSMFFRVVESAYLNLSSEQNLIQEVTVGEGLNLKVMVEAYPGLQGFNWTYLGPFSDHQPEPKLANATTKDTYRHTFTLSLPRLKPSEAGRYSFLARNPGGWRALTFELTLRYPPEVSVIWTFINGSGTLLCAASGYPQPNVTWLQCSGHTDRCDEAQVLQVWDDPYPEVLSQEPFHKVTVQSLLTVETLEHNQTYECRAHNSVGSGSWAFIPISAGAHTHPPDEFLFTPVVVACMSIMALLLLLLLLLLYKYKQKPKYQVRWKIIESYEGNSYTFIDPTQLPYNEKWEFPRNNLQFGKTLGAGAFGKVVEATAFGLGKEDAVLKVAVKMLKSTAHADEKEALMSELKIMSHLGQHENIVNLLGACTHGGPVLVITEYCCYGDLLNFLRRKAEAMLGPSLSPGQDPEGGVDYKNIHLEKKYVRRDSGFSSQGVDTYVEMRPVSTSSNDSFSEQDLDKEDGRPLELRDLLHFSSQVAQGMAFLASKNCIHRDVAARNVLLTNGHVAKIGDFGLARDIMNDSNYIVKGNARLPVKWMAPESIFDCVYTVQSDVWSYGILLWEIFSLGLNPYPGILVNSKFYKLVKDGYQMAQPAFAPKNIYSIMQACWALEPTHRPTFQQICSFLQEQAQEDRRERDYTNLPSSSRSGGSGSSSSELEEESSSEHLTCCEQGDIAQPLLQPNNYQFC
Chain of Dual specificity mitogen-activated protein kinase kinase 1 (Q02750 whole entry): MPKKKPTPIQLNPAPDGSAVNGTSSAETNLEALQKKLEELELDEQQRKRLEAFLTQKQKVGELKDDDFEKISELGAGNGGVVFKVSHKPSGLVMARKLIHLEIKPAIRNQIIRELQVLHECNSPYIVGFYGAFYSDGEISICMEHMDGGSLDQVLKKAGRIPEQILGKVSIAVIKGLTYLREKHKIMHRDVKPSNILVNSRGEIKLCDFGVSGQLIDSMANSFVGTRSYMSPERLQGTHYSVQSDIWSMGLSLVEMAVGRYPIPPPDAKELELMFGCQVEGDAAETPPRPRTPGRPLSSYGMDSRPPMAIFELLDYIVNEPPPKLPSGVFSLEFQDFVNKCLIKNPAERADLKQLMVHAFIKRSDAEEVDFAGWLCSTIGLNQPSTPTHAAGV
Chain of Epidermal growth factor receptor (P00533 whole entry): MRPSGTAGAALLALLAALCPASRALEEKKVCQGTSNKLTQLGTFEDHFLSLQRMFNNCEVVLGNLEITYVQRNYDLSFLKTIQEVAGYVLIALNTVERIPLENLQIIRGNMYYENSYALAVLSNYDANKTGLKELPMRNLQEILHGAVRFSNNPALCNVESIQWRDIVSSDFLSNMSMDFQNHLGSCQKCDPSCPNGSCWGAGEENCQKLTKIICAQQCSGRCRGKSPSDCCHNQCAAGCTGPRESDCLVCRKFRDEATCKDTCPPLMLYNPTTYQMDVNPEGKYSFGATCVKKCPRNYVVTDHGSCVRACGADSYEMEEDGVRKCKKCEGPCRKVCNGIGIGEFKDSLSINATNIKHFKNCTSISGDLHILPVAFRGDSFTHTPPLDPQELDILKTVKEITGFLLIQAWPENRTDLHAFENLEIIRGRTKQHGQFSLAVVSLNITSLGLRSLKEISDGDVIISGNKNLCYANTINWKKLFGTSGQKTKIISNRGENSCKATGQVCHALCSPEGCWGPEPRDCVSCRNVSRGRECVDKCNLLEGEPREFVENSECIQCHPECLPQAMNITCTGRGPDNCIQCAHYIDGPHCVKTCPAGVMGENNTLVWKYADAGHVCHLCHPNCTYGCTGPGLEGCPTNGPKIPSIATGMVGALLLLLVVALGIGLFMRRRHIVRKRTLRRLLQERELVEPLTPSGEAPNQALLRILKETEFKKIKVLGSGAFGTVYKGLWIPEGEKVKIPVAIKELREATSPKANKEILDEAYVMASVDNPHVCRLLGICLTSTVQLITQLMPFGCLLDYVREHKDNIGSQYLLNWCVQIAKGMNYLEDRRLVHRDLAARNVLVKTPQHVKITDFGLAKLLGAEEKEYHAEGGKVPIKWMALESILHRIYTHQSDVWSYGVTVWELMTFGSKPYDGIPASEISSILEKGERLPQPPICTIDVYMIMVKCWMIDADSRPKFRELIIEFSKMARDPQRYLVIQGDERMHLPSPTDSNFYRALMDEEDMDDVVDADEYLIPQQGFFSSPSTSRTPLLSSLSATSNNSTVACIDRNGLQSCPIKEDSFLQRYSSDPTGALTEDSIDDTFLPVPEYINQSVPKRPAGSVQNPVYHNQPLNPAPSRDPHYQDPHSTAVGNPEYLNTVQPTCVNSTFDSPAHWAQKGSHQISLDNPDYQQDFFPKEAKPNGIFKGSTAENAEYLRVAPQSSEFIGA

The IC50 is the concentration that gives 50% inhibition. Lower therefore signals higher potency. What is called Ki is a dissociation constant, usually derived from enzyme kinetics or from competition with a known ligand. In the case of `Cc1ccc(C(=O)NC2CC2)cc1-c1ccc2c(C3CCNCC3)noc2c1`, the 50% inhibitory concentration (IC50) in series [1] was more than 33 µM; in [2], more than 20 µM; in the series with PBMC, 200 nM; in [3], more than 50 µM; in series [4], more than 25 µM; in [5] it was more than 20 µM. The IC50 is more than 25 µM in series [7], more than 25 µM in [8], more than 20 µM in [9] and 3000 nM in the series with Blood. In [6], this molecule gave a Ki of 4 nM.

Broadly, the bioavailability is the share of a dose that reaches the circulation, judged against a reference dose that is usually intravenous. Higher therefore signals much systemic uptake. For orientation: clearance means the volume of plasma or blood freed of the substance per unit of time. A low value points to inefficient removal. What is called AUC(0-t) is the area under the concentration-time curve up to a stated or last time point. A lower AUC(0-t) goes with low exposure. `Cc1nnc(-c2ccc(-c3cc(C(=O)NC4CC4)ccc3C)c(C)c2)o1`: the half-life in series [10] was 276 min. The Vd in [11] was 1.2 L/kg. Also, the IC50 in series [1] was more than 33 µM; in [2] it was more than 20 µM; in the series on PBMC, 100 nM; in series [3] it was 20 µM; in series [4] it was more than 25 µM; in series [5], more than 20 µM. Moreover, the figures for the IC50 (in series [9]; in the series with Blood) were more than 20 µM and 1000 nM, respectively. The molecule further showed a bioavailability in series [12] of 91%. In addition, in series [13], the clearance came to 3 mL/min/kg. Besides, in series [14], the area under the curve AUC(0-t) at 12 h amounted to 4180 ng·h/mL.

Molecule `Cc1ccc(C(=O)Nc2cccc(N3CCOCC3)c2)cc1I` had a Ki in series [15] of more than 2000 nM.
